A selection: hits, their analogues and other compounds. The true share with any hit is near 2.7%.
S100A4 MyoIIA: inhibitors of human S100A4 binding to myosin IIA peptide; P26447; S100A4/TAMRA-MyoIIA peptide fluorescence polarization; inhibition, % at 10.7 µM; actives 0.14% (n = 360,000);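 active = mean inhibition of at least 70% across replicates, with every replicate also reaching that level; inconclusive = mean inhibition reaches 70% but some replicates fall short; inactive = mean inhibition below 70%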
Target sequence (P26447 whole entry, looked up): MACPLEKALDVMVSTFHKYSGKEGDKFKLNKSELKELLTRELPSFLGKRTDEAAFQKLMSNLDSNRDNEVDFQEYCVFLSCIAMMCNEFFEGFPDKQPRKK
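assay system = human S100A4 monomer with TAMRA-labelled myosin IIA peptide | also added = labelled myosin peptide probe, 5 nM | incubation = 5 min between mix addition and reading | control set = DMSO and TFP controls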
AF4-AF9 inh: inhibitors of human MLL-AF4/AF9 interaction; actives 0.47% (n = 350,000); inhibition, % at 10 µM; P42568; AlphaScreen, biotin-AF4 peptide binding to FLAG-AF9;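 active = every replicate reaching a set inhibition limit, whatever the replicate mean, cut at about 25% in these data; inconclusive = mean inhibition reaches that limit but some replicates miss it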;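 also: 0% = plate neutral control median and 100% = total signal loss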
Target sequence (P42568 whole entry, looked up): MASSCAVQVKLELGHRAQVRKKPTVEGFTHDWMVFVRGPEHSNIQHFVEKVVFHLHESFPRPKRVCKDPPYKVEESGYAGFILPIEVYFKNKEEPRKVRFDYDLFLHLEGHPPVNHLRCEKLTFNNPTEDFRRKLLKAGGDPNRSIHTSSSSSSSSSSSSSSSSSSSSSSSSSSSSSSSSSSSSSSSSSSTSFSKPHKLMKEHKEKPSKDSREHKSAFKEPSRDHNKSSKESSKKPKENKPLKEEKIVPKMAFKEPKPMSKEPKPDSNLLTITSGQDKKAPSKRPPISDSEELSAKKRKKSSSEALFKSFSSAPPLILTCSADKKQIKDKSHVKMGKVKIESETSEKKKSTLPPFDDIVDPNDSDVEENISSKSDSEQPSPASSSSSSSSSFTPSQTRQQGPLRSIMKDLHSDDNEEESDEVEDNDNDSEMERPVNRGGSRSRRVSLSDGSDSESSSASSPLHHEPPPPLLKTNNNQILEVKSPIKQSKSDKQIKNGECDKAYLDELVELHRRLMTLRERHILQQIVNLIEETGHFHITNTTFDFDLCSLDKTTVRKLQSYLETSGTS
DENV2 CPE rescue: protects cells from dengue virus 2 cytopathic effect; DENV2-infected cells, cytopathic effect rescue, plate reader; CPE inhibition, % at 9.99 µM; actives 1.7% (n = 350,000); in the data active = CPE inhibition above about 20%, passing the limit was not always enough; inconclusive = no clear call, values can overlap the other calls; tested in BHK-21 cells;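 also: 0% = median of neutral control wells and 100% = median of positive control wells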
CaV13 ICDI inh: Primary screen for inhibitors of IQ motif and Ca2+-dependent inactivation inhibitor domain binding in CACNA1D, Förster resonance energy transfer in living cells, … | HEK cells, CFP/YFP FRET ICDI-IQ, plate reader, 10 min; percent FRET-ratio fall versus neutral wells | inhibition, % at 12.3 µM | actives 0.098% (n = 340,000);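 active = mean replicate inhibition of at least 30% and at least 1% of replicates passing that level; inconclusive = only one of the two criteria is met; inactive = neither criterion is met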;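 also: 0% = median of the neutral control wells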
SIRT5 inh: inhibitors of human sirtuin-5 desuccinylase. actives 1.1% (n = 330,000). Purified SirT5, succinyl-peptide AMC, trypsin-coupled fluorescence. Q9NXA8. inhibition, % at 15 µM; in the data active = inhibition above about 15%; inconclusive = no clear call, values can overlap the other calls
* = called active by the depositor; u = inconclusive; x = no result shown.

SMILES	S100A4 MyoIIA	AF4-AF9 inh	DENV2 CPE rescue	CaV13 ICDI inh	SIRT5 inh
CO[C@@H]1CN(C)C(=O)c2cc(NC(=O)C3CC3)ccc2OC[C@@H](C)N(CC2CC2)C[C@H]1C	20.2	-0.3	3.2	x	-3.5
O=C(COC(=O)CN1C(=O)C2CCCCC2C1=O)Nc1cc(S(=O)(=O)N2CCOCC2)ccc1Cl (configuration not stated)	0.6	-0.2	87.7*	-3.3	6.4
CCCN1C[C@@H](C)[C@@H](OC)CN(C)C(=O)c2ccc(NC(=O)c3cccc(OC)c3)cc2OC[C@@H]1C	5.3	-0.3	-9.4	x	1.5
CC[n+]1c(/C=C2/C=C(C)CC(C)C2)sc2ccccc21 (configuration not stated)	-8.0	2.3	10.6	-5.4	-3.4
O=C(C[C@@H]1CC[C@H]2[C@@H](COC[C@@H](O)CN2Cc2nccs2)O1)NCc1ccccc1F	-7.9	-0.3	10.6	x	6.5
COc1ccc2c3c([nH]c2c1)[C@@H](CO)N(C(=O)Nc1ccc(F)cc1)CC31CCN(Cc2cc(-c3ccccc3)on2)CC1	7.0	-0.8	-5.4	x	4.7
CCCNC(=O)[C@H]1[C@H](CO)[C@H]2Cn3c(ccc(-c4ccc(OC)cc4)c3=O)[C@H]2N1CC	14.2	-2.6	9.7	x	-15.7
Cc1nnc(NC(=O)CSc2nnc(CNC(=O)c3ccccc3F)n2C(C)C)s1	-1.2	-11.4	2.8	-2.1	1.0
C[C@H]1CN([C@@H](C)CO)C(=O)Cc2cc(NC(=O)CCC(F)(F)F)ccc2O[C@@H]1CN(C)Cc1ccc(-c2ccccc2)cc1	-2.2	1.3	-11.3	x	11.3
COc1ccc(-c2oc3ccc(-c4cc(OC)c(OC)c(OC)c4)cc3c2-c2ccc(OC)cc2)cc1	-20.2	-3.8	11.9	2.2	x
Cc1ccccc1S(=O)(=O)N1C[C@@H](O)COC[C@@H]2O[C@H](CC(=O)N3CCCCC3)CC[C@H]21	2.1	-0.2	109.9*	x	-2.5
O=c1[nH]c(=O)n(C2OC(CO)C(O)C(O)C2O)cc1F (configuration not stated)	0.6	-1.5	68.1*	x	-1.2
CC(C)SCc1cc(N2CCCC2)nc(-c2ccccc2)n1	-1.0	-7.8	26.1*	-2.0	-4.5
C[C@@H]1CN([C@@H](C)CO)C(=O)Cc2cc(NC(=O)Nc3ccc4c(c3)OCO4)ccc2O[C@@H]1CN(C)S(=O)(=O)c1cccs1	x	x	9.7	x	x
C[C@@H]1CN([C@@H](C)CO)C(=O)c2cc(NC(=O)CCN3CCOCC3)ccc2O[C@H]1CN(C)Cc1ccc(C(F)(F)F)cc1	-2.4	0.2	-1.7	x	25.8*
Cc1ccc(S(=O)(=O)Nc2ccc3c(c2)C(=O)N([C@H](C)CO)C[C@H](C)[C@H](CN(C)S(=O)(=O)c2ccc(Cl)cc2)O3)cc1	-36.8	-6.7	-6.7	x	8.3
Cc1cc(SC(C)C(=O)NCC(=O)Nc2ccc(F)c(F)c2F)nc2ccccc12 (configuration not stated)	0.8	2.4	2.0	-3.8	-0.7
Cc1noc(C)c1S(=O)(=O)Nc1ccc2c(c1)C(=O)N([C@H](C)CO)C[C@H](C)[C@H](CN(C)Cc1ccc(C(F)(F)F)cc1)OCCCC[C@H](C)O2	16.5	2.9	-3.2	x	13.2
OC[C@@H]1[C@H](c2ccc(-c3ccccc3F)cc2)[C@@H]2CN(Cc3ccncc3)CCCCN12	x	4.2	x	x	x
CC(C)(C)NC(=O)COc1coc(CN2CCN(Cc3ccccc3)CC2)cc1=O	-1.6	-3.4	57.2*	-2.6	-3.5
Cc1c(Br)c(O)c(Br)c(O)c1/C=N/n1c(-c2ccccc2)n[nH]c1=S	-3.8	x	x	x	29.8*
Cc1ccccc1S(=O)(=O)N1C[C@H](O)COC[C@@H]2O[C@@H](CC(=O)NCc3ccccc3Cl)CC[C@H]21	114.5*	2.1	-0.4	x	9.1
COc1ccc(C[C@H]2CN3C(=NC[C@@H]3Cc3ccc(O)cc3)N2CCNC(=O)c2ccc(C)c(Br)c2)cc1	-7.1	29.1*	0.2	0.5	-0.2
CN(C)c1ccc(N=Cc2cccn2C)cc1	7.7	50.1*	14.4	-17.5	-0.9
CN(C)c1ccc(/C=C/C(=O)c2ccc(O)cc2)cc1	-18.6	-11.1	-8.5	-39.2	0.2
SMILES	S100A4 MyoIIA	AF4-AF9 inh	DENV2 CPE rescue	CaV13 ICDI inh	SIRT5 inh
CC1CCN(C2=C(NS(=O)(=O)c3ccccc3)C(=O)c3ccccc3C2=O)CC1	-2.8	57.3*	-8.8	-4.3	0.8
CCC1CN(C(=O)N2CCC(C(=O)Nc3ccccc3F)CC2)c2ccccc2O1 (configuration not stated)	-3.9	-1.7	-3.6	-2.2	19.3*
C[C@H]1CCCCO[C@H](CN(C)C(=O)Nc2ccc(C(F)(F)F)cc2)[C@@H](C)CN([C@@H](C)CO)C(=O)c2cc(NS(=O)(=O)c3ccccc3)ccc2O1	86.4*	-5.4	18.0	x	5.3
O=C(NC[C@H]1CC[C@H]2[C@H](CN2Cc2ccccc2F)O1)C1CC1	15.6	-1.5	14.5	x	-1.6
C[C@H](CO)N1C[C@H](C)[C@@H](CN(C)C)Oc2c(NC(=O)C3CCOCC3)cccc2C1=O	25.1	-2.7	40.3*	x	2.6
CC(C)C#Cc1ccc2c(c1)O[C@H](CN(C)Cc1cccnc1)[C@H](C)CN([C@H](C)CO)S2(=O)=O	-6.3	7.5	-6.7	x	3.0
CN(C)C(=O)c1cccc(-c2ccc([C@@H]3[C@@H](CO)N4CCCCN(CC5CCOCC5)C[C@H]34)cc2)c1	1.5	-1.1	8.5	x	9.9
O=C(NCC[C@@H]1CC[C@@H](NC(=O)C2CCOCC2)[C@@H](CO)O1)Nc1ccc(Cl)cc1	-4.7	-6.2	37.6*	x	-1.3
CN1CCCCN2[C@@H](CO)[C@H](c3ccc(C#CC4(O)CCCC4)cc3)[C@@H]2C1	-9.6	0.4	1.6	x	-2.0
Oc1ccc(C=NNc2ccccn2)c(O)c1	-2.4	41.8*	-1.2	-5.9	7.3
O=C(NCCc1ccncc1)[C@@H]1[C@@H](CO)[C@@H]2Cn3c(ccc(-c4cccc(F)c4)c3=O)[C@H]1N2	11.6	-5.4	84.7*	x	-33.6
